Results from ChEMBL document CHEMBL3797186, “Single Residue Substitutions That Confer Voltage-Gated Sodium Ion Channel Subtype Selectivity in the NaV1.7 Inhibitory Peptide GpTx-1” (J Med Chem, 2016).
pIC50: −log10 of the molar value. Positions of bridges follow the written chain, without caps; N, C: chain ends. Residues, ends and D or L forms follow the SMILES beside them.

Assays:
Assay type in all cases: cell-based
[1] = molecular target: T1, Sodium channel protein type 5 subunit alpha (Homo sapiens, UniProt Q14524); test: Inhibition of human Nav1.5 expressed in HEK293 cells by whole cell patch clamp electrophysiology method
T1 sequence (Q14524 whole entry): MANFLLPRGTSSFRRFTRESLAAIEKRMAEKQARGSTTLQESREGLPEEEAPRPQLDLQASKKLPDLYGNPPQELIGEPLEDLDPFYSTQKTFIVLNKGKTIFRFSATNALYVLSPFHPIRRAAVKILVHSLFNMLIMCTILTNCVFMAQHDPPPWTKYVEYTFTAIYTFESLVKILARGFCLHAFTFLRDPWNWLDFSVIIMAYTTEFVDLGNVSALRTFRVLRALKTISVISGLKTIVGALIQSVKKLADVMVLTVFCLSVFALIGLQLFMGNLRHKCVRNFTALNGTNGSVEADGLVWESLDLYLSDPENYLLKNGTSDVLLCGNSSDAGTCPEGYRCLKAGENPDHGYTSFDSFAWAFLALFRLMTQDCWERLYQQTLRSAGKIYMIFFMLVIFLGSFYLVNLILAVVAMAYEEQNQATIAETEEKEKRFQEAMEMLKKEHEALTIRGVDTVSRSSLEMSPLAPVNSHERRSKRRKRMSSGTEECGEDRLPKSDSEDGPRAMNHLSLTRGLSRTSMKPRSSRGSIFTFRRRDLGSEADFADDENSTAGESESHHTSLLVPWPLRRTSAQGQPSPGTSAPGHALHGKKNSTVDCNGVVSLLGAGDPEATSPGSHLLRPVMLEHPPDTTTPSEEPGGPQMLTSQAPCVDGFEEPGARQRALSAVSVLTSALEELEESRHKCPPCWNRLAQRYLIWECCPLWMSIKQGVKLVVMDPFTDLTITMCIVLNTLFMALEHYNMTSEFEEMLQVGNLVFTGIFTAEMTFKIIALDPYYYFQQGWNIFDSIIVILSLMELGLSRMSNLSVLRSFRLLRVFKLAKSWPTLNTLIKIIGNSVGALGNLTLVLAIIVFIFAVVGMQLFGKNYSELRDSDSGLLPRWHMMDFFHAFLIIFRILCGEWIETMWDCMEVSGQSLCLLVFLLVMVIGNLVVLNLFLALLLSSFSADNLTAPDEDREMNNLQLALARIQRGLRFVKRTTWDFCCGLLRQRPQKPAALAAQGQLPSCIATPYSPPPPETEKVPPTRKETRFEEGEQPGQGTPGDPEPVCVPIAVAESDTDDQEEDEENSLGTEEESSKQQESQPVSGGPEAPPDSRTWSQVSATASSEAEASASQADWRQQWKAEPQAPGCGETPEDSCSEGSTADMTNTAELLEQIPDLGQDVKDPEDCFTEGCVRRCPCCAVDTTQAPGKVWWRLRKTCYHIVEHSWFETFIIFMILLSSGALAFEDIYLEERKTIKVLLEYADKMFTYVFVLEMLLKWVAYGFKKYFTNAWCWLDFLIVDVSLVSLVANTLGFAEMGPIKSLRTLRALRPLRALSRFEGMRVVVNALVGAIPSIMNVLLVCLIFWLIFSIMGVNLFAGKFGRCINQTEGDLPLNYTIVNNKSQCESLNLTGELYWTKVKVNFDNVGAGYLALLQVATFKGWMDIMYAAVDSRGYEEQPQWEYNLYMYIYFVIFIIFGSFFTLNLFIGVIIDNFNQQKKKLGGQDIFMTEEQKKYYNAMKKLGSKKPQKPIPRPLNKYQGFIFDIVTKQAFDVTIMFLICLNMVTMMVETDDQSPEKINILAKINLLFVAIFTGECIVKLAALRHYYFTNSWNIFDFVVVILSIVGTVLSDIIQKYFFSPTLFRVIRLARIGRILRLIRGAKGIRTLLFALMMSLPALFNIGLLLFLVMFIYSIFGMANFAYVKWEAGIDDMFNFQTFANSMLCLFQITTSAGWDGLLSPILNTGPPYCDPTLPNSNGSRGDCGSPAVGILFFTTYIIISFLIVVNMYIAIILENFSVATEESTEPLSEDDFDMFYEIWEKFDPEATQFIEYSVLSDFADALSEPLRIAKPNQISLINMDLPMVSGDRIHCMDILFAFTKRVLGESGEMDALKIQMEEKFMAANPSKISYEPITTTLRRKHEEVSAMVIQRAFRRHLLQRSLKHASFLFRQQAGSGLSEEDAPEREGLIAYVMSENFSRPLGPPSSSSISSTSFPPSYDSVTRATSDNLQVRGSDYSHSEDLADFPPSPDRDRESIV
Summary of the method: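 Stable HEK293 line expressing human NaV1.5, recorded on the PatchXpress 7000A. Percent inhibition versus concentration was pooled from at least 10 cells, with two to three points per concentration. The pooled set was fitted with a four-parameter Hill equation to give a single IC50 curve.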

[2] = molecular target: T1, Sodium channel protein type 5 subunit alpha; test: Inhibition of human Nav1.5 expressed in HEK293 cells assessed as inward peak current by ion-works quattro patch clamp electrophysiology method
Summary of the method: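 Stable HEK293 line expressing human NaV1.5, recorded by population patch clamp on the IonWorks Quattro.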

[3] = molecular target: T2, Sodium channel protein type 9 subunit alpha (Homo sapiens, UniProt Q15858); test: Inhibition of human Nav1.7 expressed in HEK293 cells by whole cell patch clamp electrophysiology method
T2 sequence (Q15858 whole entry): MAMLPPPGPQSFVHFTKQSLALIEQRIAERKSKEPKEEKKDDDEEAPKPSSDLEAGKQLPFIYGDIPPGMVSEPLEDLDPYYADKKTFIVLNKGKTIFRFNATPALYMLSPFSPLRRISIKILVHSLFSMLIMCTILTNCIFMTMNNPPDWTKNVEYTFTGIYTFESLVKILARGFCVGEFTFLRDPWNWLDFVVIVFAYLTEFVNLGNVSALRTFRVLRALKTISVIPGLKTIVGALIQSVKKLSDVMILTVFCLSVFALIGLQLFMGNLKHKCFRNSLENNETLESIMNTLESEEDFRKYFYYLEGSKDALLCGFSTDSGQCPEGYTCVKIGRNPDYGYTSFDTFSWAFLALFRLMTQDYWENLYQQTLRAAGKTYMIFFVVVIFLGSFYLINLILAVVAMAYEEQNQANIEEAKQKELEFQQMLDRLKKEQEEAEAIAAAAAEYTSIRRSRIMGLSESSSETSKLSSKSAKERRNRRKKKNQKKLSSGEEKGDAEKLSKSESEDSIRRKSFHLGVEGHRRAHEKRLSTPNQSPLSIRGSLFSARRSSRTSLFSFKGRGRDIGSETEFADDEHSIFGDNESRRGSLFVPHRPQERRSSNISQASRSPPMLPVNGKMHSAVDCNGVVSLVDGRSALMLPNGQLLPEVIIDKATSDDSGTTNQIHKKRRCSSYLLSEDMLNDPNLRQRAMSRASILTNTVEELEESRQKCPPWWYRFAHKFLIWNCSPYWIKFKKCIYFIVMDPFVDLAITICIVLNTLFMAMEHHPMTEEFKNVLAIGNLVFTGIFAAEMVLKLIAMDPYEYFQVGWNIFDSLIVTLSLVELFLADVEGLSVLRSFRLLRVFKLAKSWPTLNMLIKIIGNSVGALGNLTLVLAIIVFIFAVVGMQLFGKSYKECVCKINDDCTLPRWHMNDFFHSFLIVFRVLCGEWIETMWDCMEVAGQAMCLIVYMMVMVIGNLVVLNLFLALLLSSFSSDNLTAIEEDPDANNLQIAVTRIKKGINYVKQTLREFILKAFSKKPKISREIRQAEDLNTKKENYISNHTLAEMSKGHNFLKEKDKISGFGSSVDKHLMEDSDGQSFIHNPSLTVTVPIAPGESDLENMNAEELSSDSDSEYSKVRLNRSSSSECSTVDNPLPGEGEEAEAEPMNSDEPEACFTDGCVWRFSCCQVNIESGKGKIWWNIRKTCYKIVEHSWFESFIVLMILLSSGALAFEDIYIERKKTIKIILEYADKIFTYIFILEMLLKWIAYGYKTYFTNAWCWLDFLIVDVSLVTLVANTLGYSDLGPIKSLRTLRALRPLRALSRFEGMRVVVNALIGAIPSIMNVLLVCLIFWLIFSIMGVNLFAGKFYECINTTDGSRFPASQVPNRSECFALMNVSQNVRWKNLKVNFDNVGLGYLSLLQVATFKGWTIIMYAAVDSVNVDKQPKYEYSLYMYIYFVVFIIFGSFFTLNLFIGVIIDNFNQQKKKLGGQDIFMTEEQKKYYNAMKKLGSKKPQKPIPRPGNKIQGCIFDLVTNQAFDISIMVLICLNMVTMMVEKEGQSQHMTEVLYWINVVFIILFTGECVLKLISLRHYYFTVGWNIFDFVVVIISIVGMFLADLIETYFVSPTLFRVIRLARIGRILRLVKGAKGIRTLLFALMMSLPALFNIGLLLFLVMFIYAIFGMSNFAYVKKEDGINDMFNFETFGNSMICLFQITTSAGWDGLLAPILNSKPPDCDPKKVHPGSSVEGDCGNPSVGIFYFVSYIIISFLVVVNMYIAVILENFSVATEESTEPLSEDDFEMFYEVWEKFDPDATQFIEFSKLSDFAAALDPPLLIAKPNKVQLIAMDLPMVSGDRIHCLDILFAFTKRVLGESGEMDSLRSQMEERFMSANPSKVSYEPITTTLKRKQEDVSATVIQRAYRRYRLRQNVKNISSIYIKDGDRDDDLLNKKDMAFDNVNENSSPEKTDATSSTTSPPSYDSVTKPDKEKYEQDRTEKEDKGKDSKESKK

[4] = molecular target: T2, Sodium channel protein type 9 subunit alpha; test: Inhibition of human Nav1.7 expressed in HEK293 cells assessed as inward peak current by ion-works quattro patch clamp electrophysiology method

Structure (SMILES)	pIC50 [1]	pIC50 [2]	pIC50 [3]	pIC50 [4]
CSCC[C@@H]1NC(=O)[C@H](Cc2ccccc2)NC(=O)CNC(=O)[C@H](CC(C)C)NC(=O)[C@@H](NC(=O)[C@@H](N)CC(=O)O)CSSC[C@@H]2NC(=O)[C@@H]3CSSC[C@@H](C(=O)N[C@@H](CCCCN)C(=O)N[C@@H](Cc4ccc(O)cc4)C(=O)N[C@H](C(=O)N[C@@H](Cc4ccccc4)C(N)=O)C(C)C)NC(=O)[C@H](Cc4c[nH]c5ccccc45)NC(=O)[C@H](CCCCN)NC(=O)[C@H](Cc4cnc[nH]4)NC(=O)[C@H]([C@@H](C)O)NC(=O)[C@H](CCCNC(=N)N)NC(=O)[C@H](CO)NC(=O)[C@H](CSSC[C@H](NC(=O)[C@H](CCCCN)NC(=O)[C@H](CCCNC(=N)N)NC1=O)C(=O)N[C@@H](CC(=O)O)C(=O)N1CCC[C@H]1C(=O)N[C@@H](CC(=O)O)C(=O)N[C@@H](CC(N)=O)C(=O)N[C@@H](CC(=O)O)C(=O)N[C@@H](CCCCN)C(=O)N3)NC(=O)[C@H](C(C)C)NC(=O)[C@H](CC(C)C)NC(=O)[C@H](CC(N)=O)NC(=O)[C@@H]1CCCN1C(=O)[C@H](CCCNC(=N)N)NC2=O (H-DCLGFMRKCDPDNDKCCRPNLVCSRTHKWCKYVF-NH2; disulfide 2-17, 9-23, 16-30)	< 5.00	< 5.30	8.40	–
CC[C@H](C)[C@@H]1NC(=O)[C@@H]2CSSC[C@@H]3NC(=O)[C@H](C(C)C)NC(=O)[C@H](CC(C)C)NC(=O)[C@H](CC(N)=O)NC(=O)[C@@H]4CCCN4C(=O)[C@H](CCCNC(=N)N)NC(=O)[C@H](CSSC[C@H](NC(=O)[C@@H](N)CC(=O)O)C(=O)N[C@@H](CC(C)C)C(=O)N[C@@H](C)C(=O)N[C@@H](Cc4ccccc4)C(=O)N[C@@H](CCSC)C(=O)N[C@@H](CCCNC(=N)N)C(=O)N[C@@H](CCCCN)C(=O)N2)NC(=O)[C@H](CSSC[C@@H](C(=O)N[C@@H](CCCCN)C(=O)N[C@@H](Cc2ccc(O)cc2)C(=O)N[C@H](C(=O)N[C@@H](Cc2ccccc2)C(N)=O)C(C)C)NC(=O)[C@H](Cc2c[nH]c4ccccc24)NC(=O)[C@H](CCCCN)NC(=O)[C@H](Cc2cnc[nH]2)NC(=O)[C@H]([C@@H](C)O)NC(=O)[C@H](CCCNC(=N)N)NC(=O)[C@H](CO)NC3=O)NC(=O)[C@H](CCCCN)NC(=O)[C@H](CC(=O)O)NC(=O)[C@H](CC(N)=O)NC(=O)[C@H](CC(=O)O)NC(=O)[C@@H]2CCCN2C1=O (H-DCLAFMRKCIPDNDKCCRPNLVCSRTHKWCKYVF-NH2; disulfide 2-17, 9-23, 16-30)	< 5.00	–	7.57	–
CC[C@H](C)[C@@H]1NC(=O)[C@@H]2CSSC[C@@H]3NC(=O)[C@H](C(C)C)NC(=O)[C@H](CC(C)C)NC(=O)[C@H](CC(N)=O)NC(=O)[C@@H]4CCCN4C(=O)[C@H](CCCNC(=N)N)NC(=O)[C@H](CSSC[C@H](NC(=O)[C@@H](N)CC(=O)O)C(=O)N[C@@H](CC(C)C)C(=O)NCC(=O)N[C@@H](Cc4ccccc4)C(=O)N[C@@H](CCSC)C(=O)N[C@@H](CCCNC(=N)N)C(=O)N[C@@H](CCCCN)C(=O)N2)NC(=O)[C@H](CSSC[C@@H](C(=O)N[C@@H](CCCCN)C(=O)N[C@@H](Cc2ccc(O)cc2)C(=O)N[C@H](C(=O)N[C@@H](Cc2ccccc2)C(N)=O)C(C)C)NC(=O)[C@H](Cc2c[nH]c4ccccc24)NC(=O)[C@H](CCCCN)NC(=O)[C@H](Cc2cnc[nH]2)NC(=O)[C@H]([C@@H](C)O)NC(=O)[C@H](CCCNC(=N)N)NC(=O)[C@H](CO)NC3=O)NC(=O)[C@H](CCCCN)NC(=O)[C@H](CC(=O)O)NC(=O)[C@H](CC(N)=O)NC(=O)[C@H](CC(=O)O)NC(=O)[C@H](CCC(=O)O)NC1=O (H-DCLGFMRKCIEDNDKCCRPNLVCSRTHKWCKYVF-NH2; disulfide 2-17, 9-23, 16-30)	< 5.00	< 5.30	8.60	–
CC[C@H](C)[C@@H]1NC(=O)[C@@H]2CSSC[C@@H]3NC(=O)[C@H](C(C)C)NC(=O)[C@H](CC(C)C)NC(=O)[C@H](CC(N)=O)NC(=O)[C@H](CCCCN)NC(=O)[C@H](CCCNC(=N)N)NC(=O)[C@H](CSSC[C@H](NC(=O)[C@@H](N)CC(=O)O)C(=O)N[C@@H](CC(C)C)C(=O)NCC(=O)N[C@@H](Cc4ccccc4)C(=O)N[C@@H](CCSC)C(=O)N[C@@H](CCCNC(=N)N)C(=O)N[C@@H](CCCCN)C(=O)N2)NC(=O)[C@H](CSSC[C@@H](C(=O)N[C@@H](CCCCN)C(=O)N[C@@H](Cc2ccc(O)cc2)C(=O)N[C@H](C(=O)N[C@@H](Cc2ccccc2)C(N)=O)C(C)C)NC(=O)[C@H](Cc2c[nH]c4ccccc24)NC(=O)[C@H](CCCCN)NC(=O)[C@H](Cc2cnc[nH]2)NC(=O)[C@H]([C@@H](C)O)NC(=O)[C@H](CCCNC(=N)N)NC(=O)[C@H](CO)NC3=O)NC(=O)[C@H](CCCCN)NC(=O)[C@H](CC(=O)O)NC(=O)[C@H](CC(N)=O)NC(=O)[C@H](CC(=O)O)NC(=O)[C@@H]2CCCN2C1=O (H-DCLGFMRKCIPDNDKCCRKNLVCSRTHKWCKYVF-NH2; disulfide 2-17, 9-23, 16-30)	< 5.00	< 5.30	8.64	–
CSCC[C@@H]1NC(=O)[C@H](Cc2ccccc2)NC(=O)CNC(=O)[C@H](CC(C)C)NC(=O)[C@@H](NC(=O)[C@@H](N)CC(=O)O)CSSC[C@@H]2NC(=O)[C@@H]3CSSC[C@@H](C(=O)N[C@@H](CCCCN)C(=O)N[C@@H](Cc4ccc(O)cc4)C(=O)N[C@H](C(=O)N[C@@H](Cc4ccccc4)C(N)=O)C(C)C)NC(=O)[C@H](Cc4c[nH]c5ccccc45)NC(=O)[C@H](CCCCN)NC(=O)[C@H](Cc4c[nH]cn4)NC(=O)[C@H]([C@@H](C)O)NC(=O)[C@H](CCCNC(=N)N)NC(=O)[C@H](CO)NC(=O)[C@H](CSSC[C@H](NC(=O)[C@H](CCCCN)NC(=O)[C@H](CCCNC(=N)N)NC1=O)C(=O)N[C@@H](Cc1cccc4ccccc14)C(=O)N1CCC[C@H]1C(=O)N[C@@H](CC(=O)O)C(=O)N[C@@H](CC(N)=O)C(=O)N[C@@H](CC(=O)O)C(=O)N[C@@H](CCCCN)C(=O)N3)NC(=O)[C@H](C(C)C)NC(=O)[C@H](CC(C)C)NC(=O)[C@H](CC(N)=O)NC(=O)[C@@H]1CCCN1C(=O)[C@H](CCCNC(=N)N)NC2=O	–	< 5.30	8.22	6.80
CC[C@H](C)[C@@H]1NC(=O)[C@@H]2CSSC[C@@H]3NC(=O)[C@H](C(C)C)NC(=O)[C@H](CC(C)C)NC(=O)[C@H](CC(N)=O)NC(=O)[C@@H]4CCCN4C(=O)[C@H](CCCNC(=N)N)NC(=O)[C@H](CSSC[C@H](NC(=O)[C@@H](N)CC(=O)O)C(=O)N[C@@H](CC(C)C)C(=O)NCC(=O)N[C@@H](Cc4ccccc4)C(=O)N[C@@H](CCSC)C(=O)N[C@@H](CCCNC(=N)N)C(=O)N[C@@H](CCCCN)C(=O)N2)NC(=O)[C@H](CSSC[C@@H](C(=O)N[C@@H](CCCCN)C(=O)N[C@@H](Cc2ccc(O)cc2)C(=O)N[C@H](C(=O)N[C@@H](Cc2ccccc2)C(N)=O)C(C)C)NC(=O)[C@H](Cc2c[nH]c4ccccc24)NC(=O)[C@H](CC(=O)O)NC(=O)[C@H](Cc2cnc[nH]2)NC(=O)[C@H]([C@@H](C)O)NC(=O)[C@H](CCCNC(=N)N)NC(=O)[C@H](CO)NC3=O)NC(=O)[C@H](CCCCN)NC(=O)[C@H](CC(=O)O)NC(=O)[C@H](CC(N)=O)NC(=O)[C@H](CC(=O)O)NC(=O)[C@@H]2CCCN2C1=O (H-DCLGFMRKCIPDNDKCCRPNLVCSRTHDWCKYVF-NH2; disulfide 2-17, 9-23, 16-30)	< 5.00	–	7.80	–
CC[C@H](C)[C@@H]1NC(=O)[C@@H]2CSSC[C@@H]3NC(=O)[C@H](C(C)C)NC(=O)[C@H](CC(C)C)NC(=O)[C@H](CC(N)=O)NC(=O)[C@@H]4CCCN4C(=O)[C@H](CCCNC(=N)N)NC(=O)[C@H](CSSC[C@H](NC(=O)[C@@H](N)CC(=O)O)C(=O)N[C@@H](CC(C)C)C(=O)NCC(=O)N[C@@H](Cc4ccccc4)C(=O)N[C@@H](CCSC)C(=O)N[C@@H](CCCNC(=N)N)C(=O)N[C@@H](CCCCN)C(=O)N2)NC(=O)[C@H](CSSC[C@@H](C(=O)N[C@@H](CCCCN)C(=O)N[C@@H](Cc2c[nH]c4ccccc24)C(=O)N[C@H](C(=O)N[C@@H](Cc2ccccc2)C(N)=O)C(C)C)NC(=O)[C@H](Cc2c[nH]c4ccccc24)NC(=O)[C@H](CCCCN)NC(=O)[C@H](Cc2c[nH]cn2)NC(=O)[C@H]([C@@H](C)O)NC(=O)[C@H](CCCNC(=N)N)NC(=O)[C@H](CO)NC3=O)NC(=O)[C@H](CCCCN)NC(=O)[C@H](CC(=O)O)NC(=O)[C@H](CC(N)=O)NC(=O)[C@H](CC(=O)O)NC(=O)[C@@H]2CCCN2C1=O (H-DCLGFMRKCIPDNDKCCRPNLVCSRTHKWCKWVF-NH2; disulfide 2-17, 9-23, 16-30)	–	< 5.30	7.92	–
CC[C@H](C)[C@@H]1NC(=O)[C@@H]2CSSC[C@@H]3NC(=O)[C@H](C(C)C)NC(=O)[C@H](CC(C)C)NC(=O)[C@H](CC(N)=O)NC(=O)[C@@H]4CCCN4C(=O)[C@H](CCCNC(=N)N)NC(=O)[C@H](CSSC[C@H](N)C(=O)N[C@@H](CC(C)C)C(=O)NCC(=O)N[C@@H](Cc4ccccc4)C(=O)N[C@@H](CCSC)C(=O)N[C@@H](CCCNC(=N)N)C(=O)N[C@@H](CCCCN)C(=O)N2)NC(=O)[C@H](CSSC[C@@H](C(=O)N[C@@H](CCCCN)C(=O)N[C@@H](Cc2ccc(O)cc2)C(=O)N[C@H](C(=O)N[C@@H](Cc2ccccc2)C(N)=O)C(C)C)NC(=O)[C@H](Cc2c[nH]c4ccccc24)NC(=O)[C@H](CCCCN)NC(=O)[C@H](Cc2cnc[nH]2)NC(=O)[C@H]([C@@H](C)O)NC(=O)[C@H](CCCNC(=N)N)NC(=O)[C@H](CO)NC3=O)NC(=O)[C@H](CCCCN)NC(=O)[C@H](CC(=O)O)NC(=O)[C@H](CC(N)=O)NC(=O)[C@H](CC(=O)O)NC(=O)[C@@H]2CCCN2C1=O (H-CLGFMRKCIPDNDKCCRPNLVCSRTHKWCKYVF-NH2; disulfide 1-16, 8-22, 15-29)	–	< 5.30	8.10	–
